Reference: ChEMBL document CHEMBL1944580, “Synthesis of novel sulfonamide-1,2,4-triazoles, 1,3,4-thiadiazoles and 1,3,4-oxadiazoles, as potential antibacterial and antifungal agents. Biological evaluation and conformational analysis studies” (2012)
Converted amounts (≈) assume the structure as drawn.

Assays:
Pseudomonas aeruginosa [1] = assay: Antibacterial activity against Pseudomonas aeruginosa ATCC 27853 treated for 24 hrs followed by sub-cultivated for 72 hrs by micro dilution method; format: functional
How it was run: (§1)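 2 µl from each well was serially subcultured into 100 µl fresh broth per well and incubated a further 72 h. MBC is the lowest concentration with no visible growth, taken as 99.5% killing of the original inoculum. Streptomycin and ampicillin were the positive controls.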

Penicillium ochrochloron [2] = assay: Antifungal activity against Penicillium ochrochloron ATCC 9112 after 72 hrs by serial dilution method; format: functional; conditions: ATCC 9112, 72 h
How it was run: (§2)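 Modified microdilution MIC. Spores were washed from malt agar cultures with sterile 0.85% saline containing 0.1% Tween 80 and adjusted to about 1.0 × 10^5 per 100 µl well in malt broth. Compounds were dissolved in DMSO (1 mg/ml). Plates incubated 72 h at 28 °C. MIC is the lowest concentration with no visible growth under a binocular microscope. Bifonazole and ketoconazole were the references.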

Aspergillus fumigatus [3] = assay: Antifungal activity against Aspergillus fumigatus human isolate treated for 72 hrs followed by sub-cultivated for 5 days by serial dilution method; format: functional
How it was run: (§3)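 MFC obtained after the 72 h, 28 °C malt-broth microdilution (spore inoculum about 1.0 × 10^5 per well, compounds from 1 mg/ml DMSO). 2 µl was serially subcultured into 100 µl broth per well and incubated a further 5 days at 28 °C. MFC is the lowest concentration with no visible growth, taken as 99.5% killing of the original inoculum.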

Talaromyces funiculosus [4] = assay: Antifungal activity against Penicillium funiculosum ATCC 36839 treated for 72 hrs followed by sub-cultivated for 5 days by serial dilution method; format: functional; how it was run: as §3
Aspergillus flavus [5] = assay: Antifungal activity against Aspergillus flavus ATCC 9643 treated for 72 hrs followed by sub-cultivated for 5 days by serial dilution method; format: functional; how it was run: as §3
Aspergillus flavus [6] = assay: Antifungal activity against Aspergillus flavus ATCC 9643 after 72 hrs by serial dilution method; format: functional; conditions: ATCC 9643, 72 h; how it was run: as §2
Micrococcus flavus [7] = assay: Antibacterial activity against Micrococcus flavus ATCC 10240 treated for 24 hrs followed by sub-cultivated for 72 hrs by micro dilution method; format: functional; how it was run: as §1
Penicillium ochrochloron [8] = assay: Antifungal activity against Penicillium ochrochloron ATCC 9112 treated for 72 hrs followed by sub-cultivated for 5 days by serial dilution method; format: functional; how it was run: as §3
Escherichia coli [9] = assay: Antibacterial activity against Escherichia coli ATCC 35210 after 24 hrs by micro dilution method; format: functional; conditions: ATCC 35210, 24 h
How it was run: (§4)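 Microdilution MIC in 96-well plates. Bacterial suspensions adjusted in sterile saline to 1.0 × 10^5 CFU/ml, giving 1.0 × 10^4 cfu per well in LB broth. Compounds tested at up to 1 mg/ml. Plates incubated 24 h. MIC taken as the lowest concentration with no visible growth under a binocular microscope. OD at 655 nm was also read against a blank and the positive control. Streptomycin and ampicillin were the positive controls.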

Listeria monocytogenes [10] = assay: Antibacterial activity against Listeria monocytogenes NCTC 7973 treated for 24 hrs followed by sub-cultivated for 72 hrs by micro dilution method; format: functional; how it was run: as §1
Salmonella typhimurium [11] = assay: Antibacterial activity against Salmonella Typhimurium ATCC 13311 treated for 24 hrs followed by sub-cultivated for 72 hrs by micro dilution method; format: functional, Salmonella enterica subsp. enterica serovar Typhimurium; conditions: Salmonella enterica; how it was run: as §1
Aspergillus fumigatus [12] = assay: Antifungal activity against Aspergillus fumigatus human isolate after 72 hrs by serial dilution method; format: functional; how it was run: as §2
Aspergillus versicolor [13] = assay: Antifungal activity against Aspergillus versicolor ATCC 11730 after 72 hrs by serial dilution method; format: functional; conditions: ATCC 11730, 72 h; how it was run: as §2
Aspergillus niger [14] = assay: Antifungal activity against Aspergillus niger ATCC 6275 treated for 72 hrs followed by sub-cultivated for 5 days by serial dilution method; format: functional; how it was run: as §3
Enterobacter cloacae [15] = assay: Antibacterial activity against Enterobacter cloacae human isolate treated for 24 hrs followed by sub-cultivated for 72 hrs by micro dilution method; format: functional; how it was run: as §1
Aspergillus niger [16] = assay: Antifungal activity against Aspergillus niger ATCC 6275 after 72 hrs by serial dilution method; format: functional; conditions: ATCC 6275, 72 h; how it was run: as §2
Escherichia coli [17] = assay: Antibacterial activity against Escherichia coli ATCC 35210 treated for 24 hrs followed by sub-cultivated for 72 hrs by micro dilution method; format: functional; how it was run: as §1
Bacillus cereus [18] = assay: Antibacterial activity against Bacillus cereus clinical isolate after 24 hrs by micro dilution method; format: functional; how it was run: as §4
Listeria monocytogenes [19] = assay: Antibacterial activity against Listeria monocytogenes NCTC 7973 after 24 hrs by micro dilution method; format: functional; conditions: NCTC 7973, 24 h; how it was run: as §4
Trichoderma viride [20] = assay: Antifungal activity against Trichoderma viride IAM 5061 after 72 hrs by serial dilution method; format: functional; conditions: IAM 5061, 72 h; how it was run: as §2
Bacillus cereus [21] = assay: Antibacterial activity against Bacillus cereus clinical isolate treated for 24 hrs followed by sub-cultivated for 72 hrs by micro dilution method; format: functional; how it was run: as §1
Micrococcus flavus [22] = assay: Antibacterial activity against Micrococcus flavus ATCC 10240 after 24 hrs by micro dilution method; format: functional; conditions: ATCC 10240, 24 h; how it was run: as §4
Enterobacter cloacae [23] = assay: Antibacterial activity against Enterobacter cloacae human isolate after 24 hrs by micro dilution method; format: functional; how it was run: as §4
Pseudomonas aeruginosa [24] = assay: Antibacterial activity against Pseudomonas aeruginosa ATCC 27853 after 24 hrs by micro dilution method; format: functional; conditions: ATCC 27853, 24 h; how it was run: as §4
Fulvia fulva [25] = assay: Antifungal activity against Fulvia fulva treated for 72 hrs followed by sub-cultivated for 5 days by serial dilution method; format: functional; how it was run: as §3
Aspergillus versicolor [26] = assay: Antifungal activity against Aspergillus versicolor ATCC 11730 treated for 72 hrs followed by sub-cultivated for 5 days by serial dilution method; format: functional; how it was run: as §3
Staphylococcus aureus [27] = assay: Antibacterial activity against Staphylococcus aureus ATCC 6538 after 24 hrs by micro dilution method; format: functional; conditions: ATCC 6538, 24 h; how it was run: as §4
Fulvia fulva [28] = assay: Antifungal activity against Fulvia fulva after 72 hrs by serial dilution method; format: functional; how it was run: as §2
Staphylococcus aureus [29] = assay: Antibacterial activity against Staphylococcus aureus ATCC 6538 treated for 24 hrs followed by sub-cultivated for 72 hrs by micro dilution method; format: functional; how it was run: as §1
Trichoderma viride [30] = assay: Antifungal activity against Trichoderma viride IAM 5061 treated for 72 hrs followed by sub-cultivated for 5 days by serial dilution method; format: functional; how it was run: as §3
Talaromyces funiculosus [31] = assay: Antifungal activity against Penicillium funiculosum ATCC 36839 after 72 hrs by serial dilution method; format: functional; conditions: ATCC 36839, 72 h; how it was run: as §2
Salmonella typhimurium [32] = assay: Antibacterial activity against Salmonella Typhimurium ATCC 13311 after 24 hrs by micro dilution method; format: functional, Salmonella enterica subsp. enterica serovar Typhimurium; conditions: Salmonella enterica, ATCC 13311, 24 h; how it was run: as §4

| Compound | MBC (Pseudomonas aeruginosa [1]) [µM] | MIC (Penicillium ochrochloron [2]) [µM] | MFC (Aspergillus fumigatus [3]) [µM] | MFC (Talaromyces funiculosus [4]) [µM] | MFC (Aspergillus flavus [5]) [µM] | MIC (Aspergillus flavus [6]) [µM] | MBC (Micrococcus flavus [7]) [µM] | MFC (Penicillium ochrochloron [8]) [µM] | MIC (Escherichia coli [9]) [µM] | MBC (Listeria monocytogenes [10]) [µM] | MBC (Salmonella typhimurium [11]) [µM] | MIC (Aspergillus fumigatus [12]) [µM] | MIC (Aspergillus versicolor [13]) [µM] | MFC (Aspergillus niger [14]) [µM] | MBC (Enterobacter cloacae [15]) [µM] | MIC (Aspergillus niger [16]) [µM] | MBC (Escherichia coli [17]) [µM] | MIC (Bacillus cereus [18]) [µM] | MIC (Listeria monocytogenes [19]) [µM] | MIC (Trichoderma viride [20]) [µM] | further results |
| --- | --- | --- | --- | --- | --- | --- | --- | --- | --- | --- | --- | --- | --- | --- | --- | --- | --- | --- | --- | --- | --- |
| CCCn1c(Cc2cc(OC)c(OC)cc2S(=O)(=O)N(C)C)n[nH]c1=O | 780 (≈ 300 µg/mL) | 130 (≈ 50 µg/mL) | 260 (≈ 100 µg/mL) | 260 (≈ 100 µg/mL) | 260 (≈ 100 µg/mL) | 130 (≈ 50 µg/mL) | 650 (≈ 250 µg/mL) | 390 (≈ 150 µg/mL) | 650 (≈ 250 µg/mL) | 780 (≈ 300 µg/mL) | 650 (≈ 250 µg/mL) | 130 (≈ 50 µg/mL) | 130 (≈ 50 µg/mL) | 260 (≈ 100 µg/mL) | 780 (≈ 300 µg/mL) | 130 (≈ 50 µg/mL) | 650 (≈ 250 µg/mL) | 260 (≈ 100 µg/mL) | 650 (≈ 250 µg/mL) | 70 (≈ 26.9 µg/mL) | MBC (Bacillus cereus [21]): 650 µM (≈ 250 µg/mL); MIC (Micrococcus flavus [22]): 650 µM (≈ 250 µg/mL); MIC (Enterobacter cloacae [23]): 650 µM (≈ 250 µg/mL); MIC (Pseudomonas aeruginosa [24]): 650 µM (≈ 250 µg/mL); MFC (Fulvia fulva [25]): 260 µM (≈ 100 µg/mL); MFC (Aspergillus versicolor [26]): 390 µM (≈ 150 µg/mL); MIC (Staphylococcus aureus [27]): 260 µM (≈ 100 µg/mL); MIC (Fulvia fulva [28]): 260 µM (≈ 100 µg/mL); MBC (Staphylococcus aureus [29]): 390 µM (≈ 150 µg/mL); MFC (Trichoderma viride [30]): 130 µM (≈ 50 µg/mL); MIC (Talaromyces funiculosus [31]): 130 µM (≈ 50 µg/mL); MIC (Salmonella typhimurium [32]): 650 µM (≈ 250 µg/mL) |
| COc1cc(Cc2n[nH]c(=O)n2C(C)C)c(S(=O)(=O)N(C)C)cc1OC | 390 (≈ 150 µg/mL) | 130 (≈ 50 µg/mL) | 130 (≈ 50 µg/mL) | 260 (≈ 100 µg/mL) | 390 (≈ 150 µg/mL) | 260 (≈ 100 µg/mL) | 390 (≈ 150 µg/mL) | 390 (≈ 150 µg/mL) | 390 (≈ 150 µg/mL) | 390 (≈ 150 µg/mL) | 390 (≈ 150 µg/mL) | 30 (≈ 11.5 µg/mL) | 130 (≈ 50 µg/mL) | 390 (≈ 150 µg/mL) | 390 (≈ 150 µg/mL) | 260 (≈ 100 µg/mL) | 390 (≈ 150 µg/mL) | 260 (≈ 100 µg/mL) | 390 (≈ 150 µg/mL) | 30 (≈ 11.5 µg/mL) | MBC (Bacillus cereus [21]): 780 µM (≈ 300 µg/mL); MIC (Micrococcus flavus [22]): 390 µM (≈ 150 µg/mL); MIC (Enterobacter cloacae [23]): 390 µM (≈ 150 µg/mL); MIC (Pseudomonas aeruginosa [24]): 390 µM (≈ 150 µg/mL); MFC (Fulvia fulva [25]): 260 µM (≈ 100 µg/mL); MFC (Aspergillus versicolor [26]): 390 µM (≈ 150 µg/mL); MIC (Staphylococcus aureus [27]): 390 µM (≈ 150 µg/mL); MIC (Fulvia fulva [28]): 260 µM (≈ 100 µg/mL); MBC (Staphylococcus aureus [29]): 390 µM (≈ 150 µg/mL); MFC (Trichoderma viride [30]): 70 µM (≈ 26.9 µg/mL); MIC (Talaromyces funiculosus [31]): 260 µM (≈ 100 µg/mL); MIC (Salmonella typhimurium [32]): 390 µM (≈ 150 µg/mL) |
